Key:
[1] = folding enthalpy; higher = less favourable; fluorescence melt of hairpins on a sequencing array, two-state fit; conditions: sodium 0.088 M
Summary of the method: (§1)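 Library hairpins on a sequenced MiSeq flow cell carried annealed Cy3 and quencher oligos, and their Cy3 fluorescence was imaged in 50 mM Na-HEPES pH 8.0 with 25 mM NaCl, in 2.5 °C steps up to 60 °C. Signals were normalised to Cy3 before quenching and to control constructs. Melting temperature and folding enthalpy were obtained from bootstrapped two-state fits, combined by inverse-variance weighting across four replicates, and the fitted temperatures were then raised by 9.35 °C to match UV melts.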

[2] = melting temperature; fluorescence melt of hairpins on a sequencing array, two-state fit, raised by 9.35 °C to match UV melts; conditions: sodium 0.088 M
Summary of the method: as §1

CGTACGGAAACGTTAACG ((((((....)))..)))
folding enthalpy [1]: -16.7 kcal/mol
Tm [2]: 37.3 °C

GATCCGGTTACGGATC ((((((....))))))
folding enthalpy [1]: -36.9 kcal/mol
Tm [2]: 68.5 °C

GACTAACGAAAGTTGGTC (((.(((....))).)))
folding enthalpy [1]: -40.4 kcal/mol
Tm [2]: 51.3 °C

GGGATAGGAAACTATCCC (((((((....)))))))
folding enthalpy [1]: -42.8 kcal/mol
Tm [2]: 59.2 °C

GCTCCGCGAAAGCACAGC (((..((....))..)))
folding enthalpy [1]: -8.71 kcal/mol
Tm [2]: 31.3 °C

GCGCTGCGAAAGCTGTGC ((.(.((....)).).))
folding enthalpy [1]: -34.4 kcal/mol
Tm [2]: 59.5 °C

GATCAATCACTTGATC ((((((....))))))
folding enthalpy [1]: -29.9 kcal/mol
Tm [2]: 43.2 °C

CGTGGCGGAAACGCTACG (((.(((....))).)))
folding enthalpy [1]: -33.8 kcal/mol
Tm [2]: 59.6 °C

GAAGTTGGAAACAACTTC (((((((....)))))))
folding enthalpy [1]: -41.2 kcal/mol
Tm [2]: 57.3 °C

GATCTCGGCGAGATC ((((((...))))))
folding enthalpy [1]: -35.8 kcal/mol
Tm [2]: 59.6 °C

GTCCTTCGAAAGAATGAC (((.(((....))).)))
folding enthalpy [1]: -30.3 kcal/mol
Tm [2]: 39.2 °C

GAGGCCGAAAGGCTCCTC ((((((....)))..)))
folding enthalpy [1]: -10.2 kcal/mol
Tm [2]: 40.8 °C

GCACGGCCGAAAGGCTGC (((..(((....))))))
folding enthalpy [1]: -10 kcal/mol
Tm [2]: 45.1 °C

GTTCTTACGAAAGTAAAC (((..(((....))))))
folding enthalpy [1]: -6.21 kcal/mol
Tm [2]: 21.9 °C

GACTAGGAAACTAGTC ((((((....))))))
folding enthalpy [1]: -34 kcal/mol
Tm [2]: 50.8 °C

GTTGCCACGAAAGTGAAC (((..(((....))))))
folding enthalpy [1]: -11.8 kcal/mol
Tm [2]: 30.6 °C

GCGGAGCGAAAGCTAAGC ((..(((....)))..))
folding enthalpy [1]: -12.8 kcal/mol
Tm [2]: 54 °C

GATCCATACATGGATC ((((((....))))))
folding enthalpy [1]: -50.8 kcal/mol
Tm [2]: 55.8 °C

GAGTCCGAAAGGAACTC ((((((....))).)))
folding enthalpy [1]: -27.7 kcal/mol
Tm [2]: 50.7 °C

GCTTTTGGAAACAAGAGC (((.(((....))).)))
folding enthalpy [1]: -20 kcal/mol
Tm [2]: 41 °C

GAGCCGGCGAAAGCCCTC (((..(((....))))))
folding enthalpy [1]: -8.17 kcal/mol
Tm [2]: 28.7 °C

GATTGTGGAAACACAACC (.(((((....))))).)
folding enthalpy [1]: -16.9 kcal/mol
Tm [2]: 35.9 °C

GATCTTCCCGAAGATC ((((((....))))))
folding enthalpy [1]: -40.8 kcal/mol
Tm [2]: 49.4 °C

GATCGCCAGAGCGATC ((((((....))))))
folding enthalpy [1]: -37.6 kcal/mol
Tm [2]: 68.3 °C

GATCCACCTTTGGATC ((((((....))))))
folding enthalpy [1]: -34.9 kcal/mol
Tm [2]: 50.1 °C

GAATGCGAAAGCAGTTTC ((((((....)))..)))
folding enthalpy [1]: -11.7 kcal/mol
Tm [2]: 31.3 °C

GGTATCCCGAAAGGGACC (((..(((....))))))
folding enthalpy [1]: -9.73 kcal/mol
Tm [2]: 34.8 °C

GTCCGGGGAAACCCGAAC ((.((((....)))).))
folding enthalpy [1]: -18.5 kcal/mol
Tm [2]: 44.2 °C

GATCCCAAGTGGGATC ((((((....))))))
folding enthalpy [1]: -37.4 kcal/mol
Tm [2]: 60.5 °C

GATCCGAACGCGGATC ((((((....))))))
folding enthalpy [1]: -39.6 kcal/mol
Tm [2]: 55.1 °C

GCCTCACGAAAGTGCGGC (((.(((....))).)))
folding enthalpy [1]: -43.1 kcal/mol
Tm [2]: 57.7 °C

GAGGACGAAAGTCCACTC ((((((....)))..)))
folding enthalpy [1]: -12.7 kcal/mol
Tm [2]: 52.4 °C

GAAAATGCGAAAGCATTC (((..(((....))))))
folding enthalpy [1]: -10 kcal/mol
Tm [2]: 32.7 °C

GCGAAGGTTCGC ((((....))))
folding enthalpy [1]: -20.8 kcal/mol
Tm [2]: 50.4 °C

GATCCCGACTGGGATC ((((((....))))))
folding enthalpy [1]: -38.5 kcal/mol
Tm [2]: 65.8 °C

GCCGGAGGAAACCCCGGC (((((.(....).)))))
folding enthalpy [1]: -36 kcal/mol
Tm [2]: 59.6 °C

GTTGTACCGAAAGGTAAC (((..(((....))))))
folding enthalpy [1]: -23.7 kcal/mol
Tm [2]: 47.4 °C

GATCGTGCAACGATC ((((((...))))))
folding enthalpy [1]: -41 kcal/mol
Tm [2]: 67.8 °C

CAAATGAAAATTTG (((((....)))))
folding enthalpy [1]: -12.8 kcal/mol
Tm [2]: 32.8 °C

GCACCACGAAAGTGTGC (((.(((....))))))
folding enthalpy [1]: -34.6 kcal/mol
Tm [2]: 58.6 °C

GGAGTGGGAAACCGTTCC (((..((....))..)))
folding enthalpy [1]: -17.8 kcal/mol
Tm [2]: 32.3 °C

GGATTCGGAAACGAACCC ((.((((....)))).))
folding enthalpy [1]: -25.6 kcal/mol
Tm [2]: 45.6 °C

GATCGACCGGTCGATC ((((((....))))))
folding enthalpy [1]: -51.5 kcal/mol
Tm [2]: 61.5 °C

GAGACTGGAAACAGCCTC (((.(((....))).)))
folding enthalpy [1]: -23.8 kcal/mol
Tm [2]: 43.3 °C

GAAACCGAAAGGTCCTTC ((((((....)))..)))
folding enthalpy [1]: -14.6 kcal/mol
Tm [2]: 30.7 °C

GGTTCTGGAAACGGAATC (.(((.(....).))).)
folding enthalpy [1]: -18.7 kcal/mol
Tm [2]: 33 °C

GCCAGGCGAAAGCATCGC ((.(.((....)).).))
folding enthalpy [1]: -8.22 kcal/mol
Tm [2]: 36.1 °C

GAGAACCGAAAGGTCTC (((.(((....))))))
folding enthalpy [1]: -20.6 kcal/mol
Tm [2]: 48.1 °C

GACAGCGAAAGCTCAGTC ((((((....)))..)))
folding enthalpy [1]: -11.5 kcal/mol
Tm [2]: 38.7 °C

GGTTTTCGAAAGAACACC (((.(((....))).)))
folding enthalpy [1]: -35.5 kcal/mol
Tm [2]: 42.8 °C

GTGAGCGAAAGCTGCAC ((((((....))).)))
folding enthalpy [1]: -13.8 kcal/mol
Tm [2]: 48.7 °C

GCTCGTCGAAAGACAGC (((.(((....))))))
folding enthalpy [1]: -29.6 kcal/mol
Tm [2]: 51.4 °C

GGGTACGAAAGTACTCCC ((((((....)))..)))
folding enthalpy [1]: -13.4 kcal/mol
Tm [2]: 45.6 °C

GATCGCCATTGCGATC ((((((....))))))
folding enthalpy [1]: -38 kcal/mol
Tm [2]: 67.5 °C

GTGTCGGAAACGACAC ((((((....))))))
folding enthalpy [1]: -30.9 kcal/mol
Tm [2]: 69.2 °C

GGTTGGGGAAACTCGACC (((.(.(....).).)))
folding enthalpy [1]: -23.2 kcal/mol
Tm [2]: 39.5 °C

GTAAGTGGAAACATTTAC ((((.((....)).))))
folding enthalpy [1]: -25.6 kcal/mol
Tm [2]: 32.3 °C

GGGTTCGGAAACGGATCC ((.(.((....)).).))
folding enthalpy [1]: -27.2 kcal/mol
Tm [2]: 40.2 °C

GATCAGGACTCTGATC ((((((....))))))
folding enthalpy [1]: -40.6 kcal/mol
Tm [2]: 55.6 °C

GCGAATGCTCGC ((((....))))
folding enthalpy [1]: -11.5 kcal/mol
Tm [2]: 57.7 °C

GATCATCAGAATGATC ((((((....))))))
folding enthalpy [1]: -22.6 kcal/mol
Tm [2]: 46.9 °C

GTCCTCCCGAAAGGGGAC (((..(((....))))))
folding enthalpy [1]: -14.3 kcal/mol
Tm [2]: 44.8 °C

GATCACTCAGGTGATC ((((((....))))))
folding enthalpy [1]: -37 kcal/mol
Tm [2]: 57.4 °C

GATCAGATCCTGATC ((((((...))))))
folding enthalpy [1]: -37 kcal/mol
Tm [2]: 48.2 °C

CGCACGGAAACGTGAGCG ((((((....)))..)))
folding enthalpy [1]: -14.8 kcal/mol
Tm [2]: 50.5 °C

GATCCACCCTTGGATC ((((((....))))))
folding enthalpy [1]: -34.8 kcal/mol
Tm [2]: 50.4 °C

GCGCCGCGAAAGCGTGGC ((..(((....)))..))
folding enthalpy [1]: -14.9 kcal/mol
Tm [2]: 51.7 °C

GTGTCTGGAAACAGACAC (((((((....)))))))
folding enthalpy [1]: -39.9 kcal/mol
Tm [2]: 66.5 °C

GCTCCTCGAAAGAGAGC (((.(((....))))))
folding enthalpy [1]: -30 kcal/mol
Tm [2]: 49.2 °C

GGCCCAGCGAAAGCTGCC (((..(((....))))))
folding enthalpy [1]: -8.49 kcal/mol
Tm [2]: 36 °C

GGGCCACGAAAGTGACCC (((.(((....))).)))
folding enthalpy [1]: -40.5 kcal/mol
Tm [2]: 64.4 °C

GATCTAGTCTTAGATC ((((((....))))))
folding enthalpy [1]: -39.3 kcal/mol
Tm [2]: 45 °C

GATCGTAGCACGATC ((((((...))))))
folding enthalpy [1]: -34.8 kcal/mol
Tm [2]: 56.5 °C

GCACACGGAAACATGCGC ((.((.(....).)).))
folding enthalpy [1]: -19.6 kcal/mol
Tm [2]: 30.2 °C

GATCTCTACTGAGATC ((((((....))))))
folding enthalpy [1]: -41.6 kcal/mol
Tm [2]: 53.2 °C

GCAAAAGAAATTTTGC ((((((....))))))
folding enthalpy [1]: -25.9 kcal/mol
Tm [2]: 46.3 °C

GATCTCCTTGAGATC ((((((...))))))
folding enthalpy [1]: -40.6 kcal/mol
Tm [2]: 54.4 °C

GGCGCTGCGAAAGCAGCC (((..(((....))))))
folding enthalpy [1]: -6.28 kcal/mol
Tm [2]: 58.1 °C

GCATGACGAAAGTCCTGC (((.(((....))).)))
folding enthalpy [1]: -34.5 kcal/mol
Tm [2]: 51 °C

GATCTTATATAAGATC ((((((....))))))
folding enthalpy [1]: -34.1 kcal/mol
Tm [2]: 44.9 °C

GAGCGGGCGAAAGCCCTC (((..(((....))))))
folding enthalpy [1]: -6.71 kcal/mol
Tm [2]: 25.9 °C

GATCCAGTTTTGGATC ((((((....))))))
folding enthalpy [1]: -41.6 kcal/mol
Tm [2]: 52.4 °C

GCCCTGCGAAAGCACGGC (((.(((....))).)))
folding enthalpy [1]: -39.6 kcal/mol
Tm [2]: 52 °C

GCTTAGGGAAACCTGAGC (((.(((....))).)))
folding enthalpy [1]: -32.8 kcal/mol
Tm [2]: 46.7 °C

GCGGTCGAAAGACGCGC ((((((....))).)))
folding enthalpy [1]: -30.8 kcal/mol
Tm [2]: 65.6 °C

GCAGGCCCGAAAGGGTGC (((..(((....))))))
folding enthalpy [1]: -13.1 kcal/mol
Tm [2]: 41.9 °C

GTACAAGGAAACCTGTAC (((((.(....).)))))
folding enthalpy [1]: -26.1 kcal/mol
Tm [2]: 38.2 °C

GATCTGAGGCCAGATC ((((((....))))))
folding enthalpy [1]: -35.8 kcal/mol
Tm [2]: 47.1 °C

GTAGCACGAAAGTGTTAC (((.(((....))).)))
folding enthalpy [1]: -29.2 kcal/mol
Tm [2]: 51.5 °C

GTACCGGGAAACTGGTAC (((((.(....).)))))
folding enthalpy [1]: -33.2 kcal/mol
Tm [2]: 51.4 °C

GGAGGCGCGAAAGCGTCC (((..(((....))))))
folding enthalpy [1]: -8.65 kcal/mol
Tm [2]: 47 °C

GGACTCGAAAGAGGCTCC ((((((....)))..)))
folding enthalpy [1]: -13.3 kcal/mol
Tm [2]: 48.9 °C

GGGCTCGAAAGAGTACCC ((((((....)))..)))
folding enthalpy [1]: -17.5 kcal/mol
Tm [2]: 45 °C

From the array DNA melting data of Ke et al. (doi:10.1101/2024.01.08.574731)
